Results published in ChEMBL document CHEMBL1212742 (2010).
Values after ≈ are worked out from the molar mass of the structure shown.

Tests used:
Format in all cases: functional
[1] = tested on: Mycobacterium tuberculosis; assay: Antimicrobial activity against Mycobacterium tuberculosis 32C1 harboring embB445 CAG-CGG(Gln-Arg) mutation in embCAB gene after 4 weeks by Bactec 460TB method
Procedure, shortened: (§1)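 EMB MIC by radiometric Bactec 460TB liquid method for clones from strain 210. The clones were selected on 7H10 containing 8, 16 or 32 µg/ml EMB final (~10^9 cells plated, 37°C, 4 weeks), then subcultured in 7H9 without EMB before MIC testing. embCAB was genotyped.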

[2] = tested on: Mycobacterium tuberculosis; assay: Antimicrobial activity against Mycobacterium tuberculosis 32C2 harboring embB497 CAG-CGG(Gln-Arg) mutation in embCAB gene after 4 weeks by Bactec 460TB method; procedure, shortened: as §1
[3] = tested on: Mycobacterium tuberculosis; assay: Antimicrobial activity against Mycobacterium tuberculosis 16C11 harboring embB397 CCG-TCG(Pro-Ser) mutation in embCAB gene after 4 weeks by Bactec 460TB method; procedure, shortened: as §1
[4] = tested on: Mycobacterium tuberculosis; assay: Antimicrobial activity against Mycobacterium tuberculosis NJT210GAC harboring embB406 GGC-GAC(Gly-Asp) mutation in embB gene after 4 weeks
Procedure, shortened: (§2)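 Isogenic embB mutants made by allelic exchange in strain 210. PCR-built fragments carried the codon of interest; double-crossover colonies were screened by molecular beacon assay and confirmed by direct embB sequencing. MICs of EMB, INH and RIF were determined by radiometric Bactec 460TB and 7H10 agar proportion, alongside parent 210.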

[5] = tested on: Mycobacterium tuberculosis; assay: Antimicrobial activity against Mycobacterium tuberculosis 16C16 harboring embB1024 GAC-AAC(Asp-Asn) mutation in embCAB gene after 4 weeks by Bactec 460TB method; procedure, shortened: as §1
[6] = tested on: Mycobacterium tuberculosis; assay: Antimicrobial activity against Mycobacterium tuberculosis 8C5 harboring embC13 CGG-CTG(Arg-Leu) mutation in embCAB gene after 4 weeks by Bactec 460TB method; procedure, shortened: as §1
[7] = tested on: Mycobacterium tuberculosis; assay: Antimicrobial activity against Mycobacterium tuberculosis 16C14 harboring embB445 CAG-CGG(Gln-Arg) mutation in embCAB gene after 4 weeks by Bactec 460TB method; procedure, shortened: as §1
[8] = tested on: Mycobacterium tuberculosis; assay: Antimicrobial activity against Mycobacterium tuberculosis 32C5 harboring embB324 GGC-CGC(Gly-Arg) mutation in embCAB gene after 4 weeks by Bactec 460TB method; procedure, shortened: as §1
[9] = tested on: Mycobacterium tuberculosis; assay: Antimicrobial activity against Mycobacterium tuberculosis 32C4 harboring embB497 CAG-CGG(Gln-Arg) mutation in embCAB gene after 4 weeks by Bactec 460TB method
[10] = tested on: Mycobacterium tuberculosis; assay: Antimicrobial activity against Mycobacterium tuberculosis NJT210GCC harboring embB406 GGC-GCC(Gly-Ala) mutation in embB gene after 4 weeks; procedure, shortened: as §2
[11] = tested on: Mycobacterium tuberculosis; assay: Antimicrobial activity against Mycobacterium tuberculosis 16C7 harboring embB445 CAG-CGG(Gln-Arg) mutation in embCAB gene after 4 weeks by Bactec 460TB method; procedure, shortened: as §1
[12] = tested on: Mycobacterium tuberculosis; assay: Antimicrobial activity against Mycobacterium tuberculosis 8C7 harboring embB445 CAG-CGG(Gln-Arg) mutation in embCAB gene after 4 weeks by Bactec 460TB method; procedure, shortened: as §1
[13] = tested on: Mycobacterium tuberculosis; assay: Antimicrobial activity against Mycobacterium tuberculosis 16C11 harboring embB397 CCG-TCG(Pro-Ser) mutation in embCAB gene after 4 weeks by 7H agar proportion method
Procedure, shortened: (§3)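 EMB MIC by 7H10 agar proportion for clones selected from M. tuberculosis strain 210. About 10^9 cells from liquid culture (OD600 ~1.5, resuspended in 7H9) were plated on 7H10 with EMB at 8, 16 or 32 µg/ml final, incubated 37°C for 4 weeks. Colonies were subcultured in EMB-free 7H9 before testing, and embCAB was genotyped.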

[14] = tested on: Mycobacterium tuberculosis; assay: Antimicrobial activity against Mycobacterium tuberculosis NJT210CGG harboring embB497 CAG-CGG(Gln-Arg) mutation in embB gene after 4 weeks; procedure, shortened: as §2
[15] = tested on: Mycobacterium tuberculosis; assay: Antimicrobial activity against Mycobacterium tuberculosis 32C1 harboring embB445 CAG-CGG(Gln-Arg) mutation in embCAB gene after 4 weeks by 7H agar proportion method; procedure, shortened: as §3
[16] = tested on: Mycobacterium tuberculosis; assay: Antimicrobial activity against Mycobacterium tuberculosis 8C5 harboring embC13 CGG-CTG(Arg-Leu) mutation in embCAB gene after 4 weeks by 7H agar proportion method; procedure, shortened: as §3
[17] = tested on: Mycobacterium tuberculosis; assay: Antimicrobial activity against Mycobacterium tuberculosis 16C14 harboring embB445 CAG-CGG(Gln-Arg) mutation in embCAB gene after 4 weeks by 7H agar proportion method; procedure, shortened: as §3
[18] = tested on: Mycobacterium tuberculosis; assay: Antimicrobial activity against Mycobacterium tuberculosis 32C3 harboring embB497 CAG-CGG(Gln-Arg) mutation in embCAB gene after 4 weeks by Bactec 460TB method; procedure, shortened: as §1
[19] = tested on: Mycobacterium tuberculosis; assay: Antimicrobial activity against Mycobacterium tuberculosis 16C9 harboring embB497 CAG-CGG(Gln-Arg) mutation in embCAB gene after 4 weeks by Bactec 460TB method; procedure, shortened: as §1
[20] = tested on: Mycobacterium tuberculosis; assay: Antimicrobial activity against Mycobacterium tuberculosis 16C16 harboring embB1024 GAC-AAC(Asp-Asn) mutation in embCAB gene after 4 weeks by 7H agar proportion method; procedure, shortened: as §3
[21] = tested on: Mycobacterium tuberculosis; assay: Antimicrobial activity against Mycobacterium tuberculosis 16C15 harboring embB497 CAG-CGG(Gln-Arg) mutation in embCAB gene after 4 weeks by Bactec 460TB method; procedure, shortened: as §1
[22] = tested on: Mycobacterium tuberculosis; assay: Antimicrobial activity against Mycobacterium tuberculosis 32C5 harboring embB324 GGC-CGC(Gly-Arg) mutation in embCAB gene after 4 weeks by 7H agar proportion method; procedure, shortened: as §3
[23] = tested on: Mycobacterium tuberculosis; assay: Antimicrobial activity against Mycobacterium tuberculosis NJT210TGC harboring embB406 GGC-TGC(Gly-Cys) mutation in embB gene after 4 weeks; procedure, shortened: as §2
[24] = tested on: Mycobacterium tuberculosis; assay: Antimicrobial activity against Mycobacterium tuberculosis NJT210TCC harboring embB406 GGC-TCC(Gly-Ser) mutation in embB gene after 4 weeks; procedure, shortened: as §2
[25] = tested on: Mycobacterium tuberculosis; assay: Antimicrobial activity against Mycobacterium tuberculosis 8C7 harboring embB445 CAG-CGG(Gln-Arg) mutation in embCAB gene after 4 weeks by 7H agar proportion method; procedure, shortened: as §3
[26] = tested on: Mycobacterium tuberculosis; assay: Antimicrobial activity against Mycobacterium tuberculosis harboring mutation in embB306 gene after 4 weeks

CC[C@@H](CO)NCCN[C@@H](CC)CO [ETHAMBUTOL]
MIC [1]: 2 µg/mL (≈ 9.79 µM) | MIC [2]: 12 µg/mL (≈ 58.7 µM) | MIC [3]: 5 µg/mL (≈ 24.5 µM) | MIC [4]: 7 µg/mL (≈ 34.3 µM) | MIC [5]: 3 µg/mL (≈ 14.7 µM) | MIC [6]: 4 µg/mL (≈ 19.6 µM) | MIC [7]: 8 µg/mL (≈ 39.2 µM) | MIC [8]: 8 µg/mL (≈ 39.2 µM) | MIC [9]: 4 µg/mL (≈ 19.6 µM) | MIC [10]: 7 µg/mL (≈ 34.3 µM) | MIC [11]: 8 µg/mL (≈ 39.2 µM) | MIC [12]: 2 µg/mL (≈ 9.79 µM) | MIC [13]: 8 µg/mL (≈ 39.2 µM) | MIC [14]: 12 µg/mL (≈ 58.7 µM) | MIC [15]: 6 µg/mL (≈ 29.4 µM) | MIC [16]: 8 µg/mL (≈ 39.2 µM) | MIC [17]: 16 µg/mL (≈ 78.3 µM) | MIC [18]: 12 µg/mL (≈ 58.7 µM) | MIC [19]: 12 µg/mL (≈ 58.7 µM) | MIC [20]: 8 µg/mL (≈ 39.2 µM) | MIC [21]: 12 µg/mL (≈ 58.7 µM) | MIC [22]: 8 µg/mL (≈ 39.2 µM) | MIC [23]: 7 µg/mL (≈ 34.3 µM) | MIC [24]: 6 µg/mL (≈ 29.4 µM) | MIC [25]: 4 µg/mL (≈ 19.6 µM) | MIC [26]: >20 µg/mL

NNC(=O)c1ccncc1 [ISONIAZID]
MIC [4]: 0.05 µg/mL (≈ 0.365 µM) | MIC [10]: 0.05 µg/mL (≈ 0.365 µM) | MIC [14]: 0.05 µg/mL (≈ 0.365 µM) | MIC [23]: 0.05 µg/mL (≈ 0.365 µM) | MIC [24]: 0.05 µg/mL (≈ 0.365 µM)

CO[C@H]1/C=C/O[C@@]2(C)Oc3c(C)c(O)c4c(O)c(c(/C=N/N5CCN(C)CC5)c(O)c4c3C2=O)NC(=O)/C(C)=C\C=C\[C@H](C)[C@H](O)[C@@H](C)[C@@H](O)[C@@H](C)[C@H](OC(C)=O)[C@@H]1C [RIFAMPIN]
MIC [4]: 0.05 µg/mL (≈ 0.0608 µM) | MIC [10]: 0.05 µg/mL (≈ 0.0608 µM) | MIC [14]: 0.05 µg/mL (≈ 0.0608 µM) | MIC [23]: 0.05 µg/mL (≈ 0.0608 µM) | MIC [24]: 0.05 µg/mL (≈ 0.0608 µM)
